# The full list was thinned out, with hits kept by preference.
# TLR4-MyD88 BLA – blocks binding of human TLR4 to MyD88; HeLa CL3-4 TLR4/MyD88 BLA complementation, FRET ratio; inhibition, % at 8.4 µM; actives 0.18% (n = 200,000); in the data active means inhibition above about 25%;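 further: 0% = vehicle and 100% = reference inhibitor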
# TLR9-MyD88 inh – blocks human TLR9 binding to MyD88. CHO BLA complementation TLR9-MyD88, CCF4 FRET ratio. inhibition, % at 4.98 µM. actives 0.21% (n = 340,000). AID 504734;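 active means inhibition above the mean over all tested compounds plus 3 SD, cut at about 21% in these data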;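 further: 0% = DMSO only wells and 100% = clavulanate BLA inhibitor control wells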
# Target sequence (Q99836 whole entry, looked up): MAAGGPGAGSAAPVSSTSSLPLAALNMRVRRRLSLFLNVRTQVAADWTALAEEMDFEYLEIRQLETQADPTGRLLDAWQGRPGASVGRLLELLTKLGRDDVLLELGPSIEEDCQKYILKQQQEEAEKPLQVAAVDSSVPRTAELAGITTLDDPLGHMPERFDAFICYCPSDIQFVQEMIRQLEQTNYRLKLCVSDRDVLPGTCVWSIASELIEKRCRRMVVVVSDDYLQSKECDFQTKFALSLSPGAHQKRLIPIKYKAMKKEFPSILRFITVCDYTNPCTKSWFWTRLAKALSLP
# Target sequence (Q9NR96 whole entry, looked up): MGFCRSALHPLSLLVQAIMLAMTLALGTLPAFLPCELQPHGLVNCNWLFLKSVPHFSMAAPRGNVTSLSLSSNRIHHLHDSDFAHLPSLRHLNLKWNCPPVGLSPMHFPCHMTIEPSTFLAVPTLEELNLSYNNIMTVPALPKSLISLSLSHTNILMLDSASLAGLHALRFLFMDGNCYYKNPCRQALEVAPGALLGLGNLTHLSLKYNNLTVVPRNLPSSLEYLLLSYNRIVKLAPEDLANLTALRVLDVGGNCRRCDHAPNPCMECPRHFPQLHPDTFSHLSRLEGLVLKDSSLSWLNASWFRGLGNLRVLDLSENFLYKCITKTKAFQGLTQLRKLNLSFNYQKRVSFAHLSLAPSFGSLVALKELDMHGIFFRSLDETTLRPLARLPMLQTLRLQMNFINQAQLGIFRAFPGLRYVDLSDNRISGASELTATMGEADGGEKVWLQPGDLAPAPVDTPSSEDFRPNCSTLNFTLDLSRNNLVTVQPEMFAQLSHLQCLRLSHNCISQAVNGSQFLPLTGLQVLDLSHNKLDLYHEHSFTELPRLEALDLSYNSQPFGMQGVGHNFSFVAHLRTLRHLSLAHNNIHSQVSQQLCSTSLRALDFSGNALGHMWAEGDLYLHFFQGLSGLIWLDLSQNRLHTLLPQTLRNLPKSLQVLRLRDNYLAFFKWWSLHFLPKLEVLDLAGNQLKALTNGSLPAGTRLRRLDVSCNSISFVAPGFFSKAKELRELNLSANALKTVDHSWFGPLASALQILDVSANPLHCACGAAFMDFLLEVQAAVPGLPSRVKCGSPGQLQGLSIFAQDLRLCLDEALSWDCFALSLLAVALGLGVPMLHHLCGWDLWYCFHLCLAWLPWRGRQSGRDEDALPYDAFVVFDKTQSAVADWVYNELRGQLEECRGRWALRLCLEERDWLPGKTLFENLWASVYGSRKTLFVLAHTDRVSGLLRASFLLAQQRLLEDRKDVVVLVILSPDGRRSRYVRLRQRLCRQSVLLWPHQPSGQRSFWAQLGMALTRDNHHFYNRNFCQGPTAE
# CHOP UPR activ – activators of apoptotic arm of unfolded protein response (CHOP). activation, % at 10 µM. CHO-CHOP luciferase reporter, UPR activation, luminescence; percent of tunicamycin response over DMSO baseline. actives 0.34% (n = 330,000). AID 449763;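 active means at 10 µM dose, activation of 40% or more, normalized to positive control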;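 further: 100% = tunicamycin at 10 µg/mL and 0% = DMSO alone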
#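 Material: CHO-CHOP cells, stable luciferase reporter of PERK-eIF2a-CHOP signalling; quantity: 500 reporter cells seeded per well; buffer or medium: F12 medium containing 10% fetal bovine serum; compound: one dose, 10 µM in 0.5% DMSO; incubation: 6 h compound treatment, 37 °C; measured by: Steady-Glo luciferase luminescence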
# UPR XBP1 act – adaptive UPR (XBP1) activation; CHO-XBP1 luciferase reporter, IRE1-XBP1 UPR activation, luminescence; percent of tunicamycin response, DMSO as zero; activation, % at 20 µM; actives 0.33% (n = 330,000);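 active means versus positive control, 20 µM dose yields 30% or more activation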;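 further: 100% = tunicamycin at 10 µg/mL and 0% = DMSO only wells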
#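 incubation = overnight seeding at 37 °C, 6 h compound treatment at 37 °C | assay system = CHO-XBP1 cells stably carrying IRE1-XBP1-driven luciferase reporter | input = 1000 cells per well | detection = luciferase luminescence | dosing = single point, 20 µM final compound, 1% DMSO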
# CHOP inhibitor – inhibitors of CHOP induction in ER stress response; CHO-K1 CHOP-promoter luciferase, tunicamycin-induced, 15-18 h; inhibition, % at 10 µM; actives 3.8% (n = 220,000); AID 2732;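 active means compounds that reduced the stress-induced luciferase reporter signal by more than about 70% of percent inhibition, limit read from the data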;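 further: 0% = tunicamycin plus vehicle and 100% = wells without tunicamycin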
# NOD2-RIPK2 inh – NOD2-RIPK2 protein interaction inhibition. O43353. CHO BLA complementation NOD2-RIPK2, CCF4 ratio. inhibition, % at 4.98 µM. actives 0.38% (n = 360,000). AID 624267; in the data active means inhibition above about 21%;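 further: 0% = vehicle only and 100% = reference blocker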
# CHOP inh conf – confirmation of CHOP induction inhibitors; shares compounds with CHOP inhibitor; CHO-CHOP promoter luciferase reporter, tunicamycin-induced, luminescence; inhibition, % at 10 µM; actives 45% (n = 2,100); AID 504437;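 active means mean of three repeat readings of reporter signal inhibition above a set limit, cut at about 70% in these data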;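 further: 0% = tunicamycin plus vehicle and 100% = wells lacking tunicamycin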
# CHOP UPR conf – confirmation of apoptotic unfolded protein response (CHOP) activators; shares compounds with CHOP UPR activ; CHO-CHOP cells, CHOP-luciferase reporter luminescence; percent of tunicamycin response, DMSO as zero; activation, % at 10 µM; actives 64% (n = 1,000); AID 463112; in the data active means activation above about 33%;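 further: 0% = DMSO wells and 100% = tunicamycin 10 µg/mL wells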
# UPR XBP1 confirm – confirmation of adaptive unfolded protein response (XBP1) activators; activation, % at 20 µM; CHO-XBP1 IRE1-XBP1 luciferase reporter, luminescence; shares compounds with UPR XBP1 act; actives 63% (n = 1,000);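 active means reporter signal at least 30% of the positive control's activation in two or more of four replicate wells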;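 further: plate controls were DMSO negative control for no effect and tunicamycin 10 µg/mL positive control for full effect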
# * hit, by the source's call; / = no result given.
SMILES,TLR4-MyD88 BLA,TLR9-MyD88 inh,CHOP UPR activ,UPR XBP1 act,CHOP inhibitor,NOD2-RIPK2 inh,CHOP inh conf,UPR XBP1 confirm,others
O=C(O)CCCN1C(=O)/C(=C\c2ccco2)SC1=S,3,-7,/,/,60,1,/,/,
NCCOc1ccc(C23CC4CC(CC(C4)C2)C3)cc1,-2,-1,14,97*,105*,6,-9,93*,
O=C(Nc1ccc(C(F)(F)F)cc1)c1cc(-c2cccnc2)nc2ccc(Br)cc12,2,-2,124*,91*,102*,-2,93*,90*,CHOP UPR conf=81*
CCCN(CC(=O)Nc1ccccc1OC)C(=O)CCNC(=O)c1ccccc1OC,/,-1,2,1,/,-13,/,/,
CN=C1SC(CC(=O)Nc2ccc(F)cc2F)C(=O)N1/N=C/c1ccc(OC(F)F)c(OC)c1 (centres undefined),-11,-6,30,201*,98*,4,116*,5,
Fc1ccc(Sc2nc(-c3ccccc3)nnc2C(F)(F)F)cc1,22,2,41*,-3,112*,9,27,/,CHOP UPR conf=20
Cc1[nH]c(C)c2c(=O)n(Cc3ccc(Cl)cc3)ncc12,/,5,-1,8,20,10,/,/,
Cc1onc(-c2c(F)cccc2Cl)c1C(=O)Nc1ccc(S(=O)(=O)Nc2ncccn2)cc1,3,-8,/,/,22,-6,/,/,
Cc1ccc(Sc2ccc(/C=C3/C(=O)NN(c4ccccc4)C3=O)o2)cc1,/,6,44*,4,98*,-1,36,/,CHOP UPR conf=40*
O=S(=O)(c1ccc(Cl)cc1)c1snnc1-c1ccccc1,17,-6,64*,12,/,7,-82,/,CHOP UPR conf=55*
O=c1cc(Cn2ccnc2)c2cc(O)ccc2o1,/,-8,0,-1,/,-10,/,/,
O=C(Nc1ccc(-c2nc3ncccc3o2)cc1)c1ccc(Br)o1,-9,-6,5,62*,103*,-5,-18,4,
CCOC(=O)c1cnc(-n2nc(C)cc2C)nc1NC1CCCCC1,12,1,99*,40*,106*,-2,117*,12,CHOP UPR conf=34*
CCC(C)(C)C1CCc2[nH]nc(C(=O)NCCNC(=O)OC(C)(C)C)c2C1 (centres undefined),/,0,0,-2,/,5,/,/,
O=C(Nc1cccc([N+](=O)[O-])c1)c1cccc(C(=O)Nc2cccc([N+](=O)[O-])c2)c1,/,-2,20,13,-24,-3,/,/,
CCOc1ccc2nc(NC3=NC(c4ccc(OC)cc4)CC(=O)N3)nc(C)c2c1 (centres undefined),3,-10,30,133*,106*,1,-33,167*,
CC(=O)Nc1ccc(NC2=C(Cl)C(=O)c3ccccc3C2=O)cc1,-39,/,45*,-1,104*,/,-125,/,CHOP UPR conf=20
O=C(Nc1ccncc1)C1CCN(S(=O)(=O)c2c(Cl)cccc2Cl)CC1,/,0,1,-2,/,3,/,/,
CN(CCc1ccccn1)S(=O)(=O)c1ccc(F)cc1,7,-4,-2,0,9,-3,/,/,
COc1ccc(-c2nc(-c3ccc(NC(=O)c4ccc(Br)o4)cc3)no2)cc1OC,4,1,30,35*,103*,-12,110*,16,
CC(C)c1ccc(-c2cc(C(=O)N3N=C(C(F)F)CC3(O)C(F)F)c3ccccc3n2)cc1 (centres undefined),-13,2,4,39*,99*,6,105*,13,
O=S(=O)(/N=C(\Sc1ccc(Cl)cc1)c1ccccc1)c1ccccc1,-1,8,21,43*,103*,-7,35,3,
O=C(C1=C[C@@H](C2CC2)C[C@@H](OCCCCO)O1)N1CCN(Cc2ccccc2)CC1,-14,-10,0,-1,0,-6,/,/,
Cc1ccc(CNC(=O)CCc2c(C)nc3c(c(C)nn3-c3ccc(C)cc3)c2C)cc1,-22,-5,3,-1,51,-2,/,/,
CC(Sc1nc2c(c(=O)[nH]1)CCCC2)C(=O)Nc1ccccc1C#N (centres undefined),/,8,-3,-1,/,-7,/,/,
SMILES,TLR4-MyD88 BLA,TLR9-MyD88 inh,CHOP UPR activ,UPR XBP1 act,CHOP inhibitor,NOD2-RIPK2 inh,CHOP inh conf,UPR XBP1 confirm,others
CCOC(=O)[C@]12CCCC=C1N(CCc1ccc(OC)c(OC)c1)C(=O)[C@H](CC(=O)N1CCCCC1)C2,/,/,/,/,/,-13,/,/,
CC(C)C[C@H](NC(=O)c1nc[nH]c1C(=O)N[C@@H](CC(C)C)C(=O)OC(C)(C)C)C(=O)OCc1ccccc1,/,/,2,18,/,/,/,/,
Fc1ccc(Nc2nc(NCc3ccco3)c3ccccc3n2)cc1,/,5,27,31*,97*,-3,73*,33*,
NC(=S)N/N=C/c1ccccc1,-7,3,1,0,5,-5,/,/,
Cc1ccccc1CNC(=O)C1CCCN(c2nnc(C)c3c(C)n(-c4ccccc4)nc23)C1 (centres undefined),/,3,0,-2,/,5,/,/,
Cc1cccc(NC(=O)/C(C#N)=C/c2cn(CC(=O)NCc3ccco3)c3ccccc23)c1C,-7,16,1,57*,109*,3,90*,168*,
Cc1ccc(Cn2ncc(Cl)c(Cl)c2=O)cc1,6,7,42*,2,107*,8,-26,/,CHOP UPR conf=21
CC1=NOC(=O)/C1=C/c1ccc(-c2ccc(Cl)cc2)o1,17,6,265*,-9,109*,-3,66,/,CHOP UPR conf=34*
COc1ccc(Cn2c(SCc3cc(C)ccc3C)nc3cc(OC)c(OC)cc3c2=N)cc1,4,4,20,100*,104*,4,123*,67*,
CCCCc1nc(Cl)c(C#N)c2c1CCC2,/,/,1,-3,19,-9,/,/,
Cc1ccc(C(=O)Nc2cccc([N+](=O)[O-])c2)cc1S(=O)(=O)Nc1ccc(C(=O)O)cc1,-2,-12,3,0,12,-5,/,/,
Cc1ccccc1Nc1nc(N)nc(CSc2nnnn2-c2ccccc2)n1,5,-1,-1,-3,54,-4,/,/,
